In ChEMBL document CHEMBL3098013, “Novel pyrazole integrated 1,3,4-oxadiazoles: synthesis, characterization and antimicrobial evaluation” (2014):
Converted amounts (≈) assume the structure as drawn.

Tests used:
Format in all cases: functional
[1] = system: Klebsiella pneumoniae; experiment: Antimicrobial activity against Klebsiella pneumoniae MTCC 3384 after 24 hrs by microdilution method; conditions: MTCC 3384, 24 h
How it was run: (§1)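 The minimal inhibitory concentration was determined by dilution, alongside minimal bactericidal concentration for bacterial strains and minimal fungicidal concentration for fungal strains. Tests were run in six replicates, and the value is the mean of at least three determinations.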

[2] = system: Staphylococcus aureus; experiment: Antimicrobial activity against Staphylococcus aureus MTCC 96 at 100 ug/ml after 24 hrs by disc diffusion method; conditions: MTCC 96, 24 h, read-out: DIZ
How it was run: (§2)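 Agar diffusion read-out is the diameter of the inhibition zone in mm. Each test was run in six replicates and reported as mean ± standard deviation, taken from at least three determinations.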

[3] = system: Staphylococcus aureus; experiment: Antimicrobial activity against Staphylococcus aureus MTCC 96 at 50 ug/ml after 24 hrs by disc diffusion method; conditions: MTCC 96, 24 h, read-out: DIZ; how it was run: as §2
[4] = system: Klebsiella pneumoniae; experiment: Antimicrobial activity against Klebsiella pneumoniae MTCC 3384 at 50 ug/ml after 24 hrs by disc diffusion method; conditions: MTCC 3384, 24 h, read-out: DIZ; how it was run: as §2
[5] = system: Klebsiella pneumoniae; experiment: Antimicrobial activity against Klebsiella pneumoniae MTCC 3384 at 100 ug/ml after 24 hrs by disc diffusion method; conditions: MTCC 3384, 24 h, read-out: DIZ; how it was run: as §2
[6] = system: Fusarium verticillioides; experiment: Antimicrobial activity against Fusarium moniliforme MTCC 156 at 100 ug/ml after 48 hrs by disc diffusion method; conditions: MTCC 156, 48 h, read-out: DIZ; how it was run: as §2
[7] = system: Bacillus cereus; experiment: Antimicrobial activity against Bacillus cereus MTCC 8372 after 24 hrs by microdilution method; conditions: MTCC 8372, 24 h; how it was run: as §1
[8] = system: Aspergillus niger; experiment: Antimicrobial activity against Aspergillus niger MTCC 281 after 48 hrs by microdilution method; conditions: MTCC 281, 48 h; how it was run: as §1
[9] = system: Aspergillus flavus; experiment: Antimicrobial activity against Aspergillus flavus MTCC 873 at 100 ug/ml after 48 hrs by disc diffusion method; conditions: MTCC 873, 48 h, read-out: DIZ; how it was run: as §2
[10] = system: Aspergillus flavus; experiment: Antimicrobial activity against Aspergillus flavus MTCC 873 at 50 ug/ml after 48 hrs by disc diffusion method; conditions: MTCC 873, 48 h, read-out: DIZ; how it was run: as §2
[11] = system: Fusarium oxysporum; experiment: Antimicrobial activity against Fusarium oxysporum MTCC 284 at 50 ug/ml after 48 hrs by disc diffusion method; conditions: MTCC 284, 48 h, read-out: DIZ; how it was run: as §2
[12] = system: Bacillus cereus; experiment: Antimicrobial activity against Bacillus cereus MTCC 8372 at 100 ug/ml after 24 hrs by disc diffusion method; conditions: MTCC 8372, 24 h, read-out: DIZ; how it was run: as §2
[13] = system: Escherichia coli; experiment: Antimicrobial activity against Escherichia coli MTCC 724 after 24 hrs by microdilution method; conditions: MTCC 724, 24 h; how it was run: as §1
[14] = system: Escherichia coli; experiment: Antimicrobial activity against Escherichia coli MTCC 724 at 100 ug/ml after 24 hrs by disc diffusion method; conditions: MTCC 724, 24 h, read-out: DIZ; how it was run: as §2
[15] = system: Fusarium verticillioides; experiment: Antimicrobial activity against Fusarium moniliforme MTCC 156 at 50 ug/ml after 48 hrs by disc diffusion method; conditions: MTCC 156, 48 h, read-out: DIZ; how it was run: as §2
[16] = system: Bacillus cereus; experiment: Antimicrobial activity against Bacillus cereus MTCC 8372 at 50 ug/ml after 24 hrs by disc diffusion method; conditions: MTCC 8372, 24 h, read-out: DIZ; how it was run: as §2
[17] = system: Escherichia coli; experiment: Antimicrobial activity against Escherichia coli MTCC 724 at 50 ug/ml after 24 hrs by disc diffusion method; conditions: MTCC 724, 24 h, read-out: DIZ; how it was run: as §2
[18] = system: Aspergillus niger; experiment: Antimicrobial activity against Aspergillus niger MTCC 281 at 100 ug/ml after 48 hrs by disc diffusion method; conditions: MTCC 281, 48 h, read-out: DIZ; how it was run: as §2
[19] = system: Aspergillus flavus; experiment: Antimicrobial activity against Aspergillus flavus MTCC 873 after 48 hrs by microdilution method; conditions: MTCC 873, 48 h; how it was run: as §1
[20] = system: Fusarium oxysporum; experiment: Antimicrobial activity against Fusarium oxysporum MTCC 284 at 100 ug/ml after 48 hrs by disc diffusion method; conditions: MTCC 284, 48 h, read-out: DIZ; how it was run: as §2
[21] = system: Staphylococcus aureus; experiment: Antimicrobial activity against Staphylococcus aureus MTCC 96 after 24 hrs by microdilution method; conditions: MTCC 96, 24 h; how it was run: as §1
[22] = system: Aspergillus niger; experiment: Antimicrobial activity against Aspergillus niger MTCC 281 at 50 ug/ml after 48 hrs by disc diffusion method; conditions: MTCC 281, 48 h, read-out: DIZ; how it was run: as §2
[23] = system: Fusarium verticillioides; experiment: Antimicrobial activity against Fusarium moniliforme MTCC 156 after 48 hrs by microdilution method; conditions: MTCC 156, 48 h; how it was run: as §1
[24] = system: Fusarium oxysporum; experiment: Antimicrobial activity against Fusarium oxysporum MTCC 284 after 48 hrs by microdilution method; conditions: MTCC 284, 48 h; how it was run: as §1

MIC [1] [µg/mL] | MIC [7] [µg/mL] | MIC [8] [µg/mL] | MIC [13] [µg/mL] | SMILES | MBC [1] [µg/mL] | zone of inhibition at 100 µg/mL [2] [mm] | zone of inhibition at 50 µg/mL [3] [mm] | zone of inhibition at 50 µg/mL [4] [mm] | zone of inhibition at 100 µg/mL [5] [mm] | zone of inhibition at 100 µg/mL [6] [mm] | MBC [7] [µg/mL] | MFC [8] [µg/mL] | zone of inhibition at 100 µg/mL [9] [mm] | zone of inhibition at 50 µg/mL [10] [mm] | zone of inhibition at 50 µg/mL [11] [mm] | zone of inhibition at 100 µg/mL [12] [mm] | MBC [13] [µg/mL] | zone of inhibition at 100 µg/mL [14] [mm] | zone of inhibition at 50 µg/mL [15] [mm] | zone of inhibition at 50 µg/mL [16] [mm] | also measured
35 (≈ 120 µM) | 40 (≈ 137 µM) | 45 (≈ 154 µM) | 35 (≈ 120 µM) | Cc1c(C(=O)NN)c(-c2ccccc2)nn1-c1ccccc1 | 230 (≈ 787 µM) | 9 | 2 | 5 | 8 | 6 | 260 (≈ 889 µM) | 260 (≈ 889 µM) | 6 | 2 | 3 | 6 | 240 (≈ 821 µM) | 11 | 4 | 4 | zone of inhibition at 50 µg/mL [17]: 9 mm; zone of inhibition at 100 µg/mL [18]: 8 mm; MFC [19]: 275 µg/mL (≈ 941 µM); MIC [19]: 40 µg/mL (≈ 137 µM); zone of inhibition at 100 µg/mL [20]: 8 mm; MBC [21]: 250 µg/mL (≈ 855 µM); MIC [21]: 40 µg/mL (≈ 137 µM); zone of inhibition at 50 µg/mL [22]: 2 mm; MFC [23]: 280 µg/mL (≈ 958 µM); MIC [23]: 50 µg/mL (≈ 171 µM); MFC [24]: 270 µg/mL (≈ 924 µM); MIC [24]: 45 µg/mL (≈ 154 µM)
30 (≈ 72.7 µM) | 40 (≈ 96.9 µM) | 25 (≈ 60.6 µM) | 35 (≈ 84.8 µM) | Cc1c(-c2nnc(-c3ccc(Cl)cc3)o2)c(-c2ccccc2)nn1-c1ccccc1 | 220 (≈ 533 µM) | 10 | 5 | 6 | 12 | 8 | 240 (≈ 581 µM) | 215 (≈ 521 µM) | 16 | 14 | 4 | 8 | 235 (≈ 569 µM) | 12 | 6 | 4 | zone of inhibition at 50 µg/mL [17]: 10 mm; zone of inhibition at 100 µg/mL [18]: 24 mm; MFC [19]: 230 µg/mL (≈ 557 µM); MIC [19]: 30 µg/mL (≈ 72.7 µM); zone of inhibition at 100 µg/mL [20]: 8 mm; MBC [21]: 250 µg/mL (≈ 606 µM); MIC [21]: 45 µg/mL (≈ 109 µM); zone of inhibition at 50 µg/mL [22]: 9 mm; MFC [23]: 300 µg/mL (≈ 727 µM); MIC [23]: 55 µg/mL (≈ 133 µM); MFC [24]: 275 µg/mL (≈ 666 µM); MIC [24]: 40 µg/mL (≈ 96.9 µM)
25 (≈ 63.1 µM) | 25 (≈ 63.1 µM) | 30 (≈ 75.7 µM) | 25 (≈ 63.1 µM) | Cc1c(C(=O)NNC(=O)c2ccccc2)c(-c2ccccc2)nn1-c1ccccc1 | 200 (≈ 504 µM) | 18 | 6 | 8 | 14 | 9 | 180 (≈ 454 µM) | 215 (≈ 542 µM) | 12 | 10 | 8 | 16 | 190 (≈ 479 µM) | 18 | 6 | 8 | zone of inhibition at 50 µg/mL [17]: 13 mm; zone of inhibition at 100 µg/mL [18]: 14 mm; MFC [19]: 275 µg/mL (≈ 694 µM); MIC [19]: 50 µg/mL (≈ 126 µM); zone of inhibition at 100 µg/mL [20]: 10 mm; MBC [21]: 200 µg/mL (≈ 504 µM); MIC [21]: 25 µg/mL (≈ 63.1 µM); zone of inhibition at 50 µg/mL [22]: 8 mm; MFC [23]: 260 µg/mL (≈ 656 µM); MIC [23]: 50 µg/mL (≈ 126 µM); MFC [24]: 260 µg/mL (≈ 656 µM); MIC [24]: 40 µg/mL (≈ 101 µM)
